According to ChEMBL document CHEMBL1125566, “N-methylcarbamate derivatives of ellipticine and olivacine with cytotoxic activity against four human lung cancer cell lines” (J Med Chem, 1992):

Columns and labels:
Assay type in all cases: functional, cell-based
NCI-H69 [1] = assay: Cytotoxicity against H69 human lung cancer cell line
Summary of the method: (§1)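 SCLC floating cultures, grown in RPMI 1640 at 37 °C under 5% CO2, disaggregated by gentle pipetting, collected by sedimentation, and plated at 8000 cells/well. Drug (DMSO, then BSA and phosphate buffer dilutions) applied for 1 h, then centrifuged and washed twice with RPMI 1640. After 4 days at 37 °C, MTT was added for 4 h and formazan in DMSO read at 540 nm. IC50 is 50% growth inhibition.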

NCI-H417 [2] = assay: Cytotoxicity against N 417 human lung cancer cell line; summary of the method: as §1
NCI-H358 [3] = assay: Cytotoxicity against H 358 human lung cancer cell line
Summary of the method: (§2)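 Non-SCLC adherent cells, grown in RPMI 1640 at 37 °C under 5% CO2, trypsinized, resuspended in RPMI-1640/2% FBS, and plated at 2500 cells/well. Drug (DMSO, then BSA and phosphate buffer dilutions) applied for 1 h, then centrifuged and washed twice. Cells were kept 4 days at 37 °C, given MTT for 4 h, formazan dissolved in DMSO, and read at 540 nm. IC50 is the concentration giving 50% growth inhibition.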

NCI-H460 [4] = assay: Cytotoxicity against H 460 human lung cancer cell line; summary of the method: as §2
NCI-H69 [5] = assay: Compound was evaluated for inhibitory activity against H69 human lung cancer cell line; summary of the method: as §1
NCI-H358 [6] = assay: Compound was evaluated for inhibitory activity against H 358 human lung cancer cell line; summary of the method: as §2
NCI-H460 [7] = assay: Compound was evaluated for inhibitory activity against H 460 human lung cancer cell line; summary of the method: as §2
NCI-H417 [8] = assay: Compound was evaluated for inhibitory activity against N 417 human lung cancer cell line; summary of the method: as §1

SMILES | IC50 (NCI-H69 [1]) [nM] | IC50 (NCI-H417 [2]) [nM] | IC50 (NCI-H358 [3]) [nM] | IC50 (NCI-H460 [4]) [nM] | IC50 (NCI-H69 [5]) [nM] | IC50 (NCI-H358 [6]) [nM] | IC50 (NCI-H460 [7]) [nM] | IC50 (NCI-H417 [8]) [nM]
CNC(=O)OCc1c2ccncc2c(C)c2c1[nH]c1ccc(OC)cc12 | 220 | 90 | 100 | 60 |  |  |  | 
Cc1c2cnccc2c(CO)c2[nH]c3ccc(O)cc3c12 | 1600 | 1800 | 1500 | 950 |  |  |  | 
COc1ccc2[nH]c3c(C)c4ccnc(C=O)c4cc3c2c1 |  |  |  |  | 1800 | 1500 | 1800 | 900
CNC(=O)OCc1nccc2c(C)c3[nH]c4ccc(OC)cc4c3cc12 | 140 | 100 | 110 | 70 |  |  |  | 
CNC(=O)OCc1c2cnccc2c(C)c2[nH]c3ccc(OC)cc3c12 | 170 | 40 | 90 | 20 |  |  |  | 
COc1ccc2[nH]c3c(C)c4ccnc(CO)c4cc3c2c1 | 1300 | 1300 | 1300 | 1900 |  |  |  | 
COc1ccc2[nH]c3c(C)c4ccnc(COC(C)=O)c4cc3c2c1 | 1400 | 2800 | 2000 | 1700 |  |  |  | 
CNC(=O)OCc1c2ccncc2c(C)c2c1[nH]c1ccccc12 | 860 | 330 | 190 | 170 |  |  |  | 
Cc1c2ccncc2c(C)c2c1[nH]c1ccc(O)cc12 | 1700 | 3500 | 5800 | 2800 |  |  |  | 
Cc1nccc2c(C)c3[nH]c4ccccc4c3cc12 |  |  |  |  | 1700 | 2300 | 1800 | 3400
COc1ccc2[nH]c3c(C)c4ccnc(C)c4cc3c2c1 |  |  |  |  | 1200 | 2100 | 2100 | 1800
COc1cccc2c1C(=O)c1c(O)c3c(c(O)c1C2=O)C[C@@](O)(C(=O)CO)C[C@@H]3O[C@H]1C[C@H](N)[C@H](O)[C@H](C)O1 [DOXORUBICIN] |  |  |  |  | 870 | 620 | 230 | 230
Cc1c2ccncc2c(C)c2c1[nH]c1ccccc12 [ELLIPTECINE] |  |  |  |  | 1800 | 200 | 510 | 870
Cc1c2cc[n+](C)cc2c(C)c2c1[nH]c1ccc(O)cc12 [ELLIPTINIUM] |  |  |  |  | > 48000 | > 48000 | > 48000 | > 48000
